ChEMBL document CHEMBL1125228, “A 3-D model for 5-HT1A-receptor agonists based on stereoselective methyl-substituted and conformationally restricted analogues of 8-hydroxy-2-(dipropylamino)tetralin” (J Med Chem, 1991)
Values joined by “and” are separate entries in the source; they are usually repeats but may differ in a detail not shown here. Identical values can stand only once.

Key:
[1] = target: T1, 5-hydroxytryptamine receptor 1A (Rattus norvegicus, UniProt P19327); assay: Binding affinity at 5-hydroxytryptamine 1A receptor by the displacement of [3H]8-OH-DPAT in rat brain.; format: tissue-based
T1 sequence (P19327 whole entry): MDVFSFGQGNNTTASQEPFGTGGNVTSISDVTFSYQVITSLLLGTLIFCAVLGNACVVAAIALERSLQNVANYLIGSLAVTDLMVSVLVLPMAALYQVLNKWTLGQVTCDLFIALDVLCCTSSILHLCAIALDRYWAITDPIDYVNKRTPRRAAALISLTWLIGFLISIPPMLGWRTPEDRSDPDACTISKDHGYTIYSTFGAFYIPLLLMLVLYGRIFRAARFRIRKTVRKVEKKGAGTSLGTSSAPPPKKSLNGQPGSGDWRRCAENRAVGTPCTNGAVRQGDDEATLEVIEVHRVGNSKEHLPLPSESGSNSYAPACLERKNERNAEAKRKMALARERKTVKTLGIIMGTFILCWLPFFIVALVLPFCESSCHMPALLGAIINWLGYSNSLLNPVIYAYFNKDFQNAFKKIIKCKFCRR
How it was run: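 Rat brain membranes washed in 50 mM Tris-HCl pH 7.4, with a 37 °C 10 min incubation to remove endogenous 5-HT, used at 10 mg wet tissue/mL. Incubated 15 min at 37 °C with 1 nM [3H]-8-OH-DPAT, 3 mM CaCl2 and pargyline. Filtered and counted; 10 µM 5-HT defined nonspecific binding. IC50 from four-parameter logistic fit, converted to Ki by Cheng-Prusoff; mean ± SEM of N experiments.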

Rattus norvegicus [2] = assay: In vivo accumulation of 5-HT in striatum of rat brain at a dose of 63 umol/kg.; format: functional
How it was run: (§1)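 Hydrochlorides given sc in the neck (5 mL/kg) to rats, either untreated or reserpine-pretreated (5 mg/kg sc, 6 h before). Decarboxylase inhibitor NSD 1015 (100 mg/kg ip or 60 mg/kg sc) given 30 min later; rats decapitated after another 30 min. Striatum, limbic system, hemispheres and brain stem dissected on ice and homogenized in 0.1 M perchloric acid with α-methyl-DOPA internal standard. DOPA, DA, 5-HTP and 5-HT measured by ion-pair reversed-phase HPLC with electrochemical detection.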

Rattus norvegicus [3] = assay: In vivo accumulation of 5-HTP in brain stem of rat brain at a dose of 63 umol/kg.; format: functional; how it was run: as §1
Rattus norvegicus [4] = assay: In vivo accumulation of DOPA in brain stem of rat brain at a dose of 63 umol/kg.; format: functional; how it was run: as §1
[5] = target: T2, Dopamine receptor (Rattus norvegicus) (UniProt P25115+P19020+P30729+P18901+P61169); assay: In vivo accumulation of DOPA in limbic of rat brain at a dose of 63 umol/kg.; format: functional, organism-based
How it was run: (§2)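 Rats, reserpine-pretreated (5 mg/kg, i.e. 9 μmol/kg sc, 6 h before) or nonpretreated, given test hydrochloride sc in the neck (injection volume 5 mL/kg). Decarboxylase inhibitor NSD 1015 (100 mg/kg ip or 60 mg/kg sc) given 30 min later; decapitation after another 30 min. Brain dissected on ice into striatum, limbic system, hemispheres, brain stem. Homogenized in 0.1 M perchloric acid with α-methyl-DOPA internal standard; DOPA measured by ion-pair reversed-phase HPLC with electrochemical detection.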

Rattus norvegicus [6] = assay: In vivo accumulation of 5-HTP in hemisphere of rat brain at a dose of 63 umol/kg.; format: functional; how it was run: as §1
Rattus norvegicus [7] = assay: In vivo accumulation of DOPA in hemisphere of rat brain at a dose of 63 umol/kg.; format: functional; how it was run: as §2
Rattus norvegicus [8] = assay: In vivo accumulation of DA in striatum of rat brain at a dose of 63 umol/kg.; format: functional; how it was run: as §1
Rattus norvegicus [9] = assay: In vivo accumulation of DOPA in striatum of rat brain at a dose of 63 umol/kg.; format: functional; how it was run: as §2
Rattus norvegicus [10] = assay: In vivo accumulation of 5-HTP in limbic of rat brain at a dose of 63 umol/kg.; format: functional; how it was run: as §1
Rattus norvegicus [11] = assay: In vivo accumulation of 5-HTP in striatum of rat brain at a dose of 63 umol/kg.; format: functional; how it was run: as §1
Rattus norvegicus [12] = assay: In vivo accumulation of 5-HT in limbic of rat brain at a dose of 63 umol/kg.; format: functional; how it was run: as §1
[13] = target: Serotonin (5-HT) receptor (Rattus norvegicus) (UniProt P35563+P35365+P32305+P31388+Q9JJ16+P28564+P30994+Q62758+P08909+P14842+P30940+P35364+P19327+P28565); assay: Dose corresponding to half-maximal decrease of 5-HTP formation in the limbic and striatal parts of rat brain; format: functional, tissue-based
Rattus norvegicus [14] = assay: In vivo accumulation of DOPA in brain stem of rat brain at a dose of 53 umol/kg.; format: functional; how it was run: as §1
Rattus norvegicus [15] = assay: In vivo accumulation of 5-HT in striatum of rat brain at a dose of 53 umol/kg.; format: functional; how it was run: as §1
Rattus norvegicus [16] = assay: In vivo accumulation of 5-HTP in striatum of rat brain at a dose of 53 umol/kg.; format: functional; how it was run: as §1
Rattus norvegicus [17] = assay: In vivo accumulation of 5-HTP in hemisphere of rat brain at a dose of 53 umol/kg.; format: functional; how it was run: as §1
Rattus norvegicus [18] = assay: In vivo accumulation of 5-HTP in brain stem of rat brain at a dose of 53 umol/kg.; format: functional; how it was run: as §1
Rattus norvegicus [19] = assay: In vivo accumulation of DA in striatum of rat brain at a dose of 53 umol/kg.; format: functional; how it was run: as §1
Rattus norvegicus [20] = assay: In vivo accumulation of 5-HTP in limbic of rat brain at a dose of 53 umol/kg.; format: functional; how it was run: as §1
Rattus norvegicus [21] = assay: In vivo accumulation of 5-HT in limbic of rat brain at a dose of 53 umol/kg.; format: functional; how it was run: as §1
Rattus norvegicus [22] = assay: In vivo accumulation of DOPA in striatum of rat brain at a dose of 53 umol/kg.; format: functional; how it was run: as §2
[23] = target: T2, Dopamine receptor (Rattus norvegicus); assay: In vivo accumulation of DOPA in hemisphere of rat brain at a dose of 53 umol/kg.; format: functional, organism-based; how it was run: as §2
[24] = target: T2, Dopamine receptor (Rattus norvegicus); assay: In vivo accumulation of DOPA in limbic of rat brain at a dose of 53 umol/kg.; format: functional, organism-based; how it was run: as §2

## CCCN1CCC[C@@H]2Cc3cccc(O)c3C[C@@H]21
[1]
  Ki: > 10000 nM

## CCCN1CCC[C@H]2Cc3cccc(O)c3C[C@@H]21
[1]
  Ki: > 10000 nM

## Oc1cccc2c1C[C@H]1NCCC[C@@H]1C2
Rattus norvegicus [2]
  Control: 100.5%
Rattus norvegicus [3]
  Control: 101.7%
Rattus norvegicus [4]
  Control: 91.4%
[5]
  Control: 84.4% and 89.8%
Rattus norvegicus [6]
  Control: 81.9%
Rattus norvegicus [7]
  Control: 79%
Rattus norvegicus [8]
  Control: 92.4%
Rattus norvegicus [9]
  Control: 84.2%
Rattus norvegicus [10]
  Control: 82.3%
Rattus norvegicus [11]
  Control: 96.5%
Rattus norvegicus [12]
  Control: 89.4%

## CCCN(CCC)C1(C)CCc2cccc(O)c2C1 (racemic)
[1]
  Ki: 1130 nM
[13]
  ED50: > 0.05 mg/kg

## CCCN(CCC)[C@H]1Cc2c(O)cccc2C[C@@H]1C
[13]
  ED50: 0.005 mg/kg

## CCCN1CCC[C@@H]2c3c(O)cccc3CC[C@H]21 [listing 1 of 2 here]
[1]
  Ki: 32.3 nM

## CCCN(CCC)C1CCc2cccc(O)c2C1C (racemic)
[1]
  Ki: 2.84 nM

## CCCN1CCC[C@@H]2Cc3cccc(O)c3C[C@H]21 [listing 1 of 2 here]
[1]
  Ki: 2810 nM

## CCCN(CCC)[C@@H]1CCc2cccc(O)c2[C@@H]1C
[1]
  Ki: 2.08 nM

## CCCN(CCC)[C@@H]1Cc2c(O)cccc2C[C@H]1C
[1]
  Ki: 1390 nM
[13]
  ED50: > 0.043 mg/kg

## CCCN1CCC[C@H]2Cc3cccc(O)c3C[C@H]21 [listing 1 of 2 here]
Rattus norvegicus [14]
  Control: 126.9%
Rattus norvegicus [15]
  Control: 100%
Rattus norvegicus [16]
  Control: 81%
Rattus norvegicus [17]
  Control: 103.9%
Rattus norvegicus [18]
  Control: 110.3%
Rattus norvegicus [19]
  Control: 81.3%
Rattus norvegicus [20]
  Control: 92.6%
Rattus norvegicus [21]
  Control: 102.9%
Rattus norvegicus [22]
  Control: 67.2%

## CCCN1CCC[C@@H]2c3c(O)cccc3CC[C@H]21 [listing 2 of 2 here]
[13]
  ED50: 0.0005 mg/kg
[23]
  Control: 117%

## CCCN1CCC[C@@H]2Cc3cccc(O)c3C[C@H]21 [listing 2 of 2 here]
Rattus norvegicus [14]
  Control: 125.1%
Rattus norvegicus [15]
  Control: 132%
Rattus norvegicus [16]
  Control: 85%
Rattus norvegicus [17]
  Control: 92.2%
Rattus norvegicus [18]
  Control: 91.9%
Rattus norvegicus [19]
  Control: 114.5%
Rattus norvegicus [20]
  Control: 88%
Rattus norvegicus [21]
  Control: 114.3%
Rattus norvegicus [22]
  Control: 66.1%

## CCCN(CCC)C1Cc2c(O)cccc2CC1(C)C (racemic)
[1]
  Ki: > 10000 nM
[13]
  ED50: > 0.05 mg/kg

## CCCN1CCC[C@H]2Cc3cccc(O)c3C[C@H]21 [listing 2 of 2 here]
[13]
  ED50: > 0.05 mg/kg
[24]
  Control: 76.9% and 83.2%
[23]
  Control: 116%

## CCCN(CCC)[C@H]1Cc2c(O)cccc2C[C@H]1C (racemic)
[1]
  Ki: 656 nM

## CCCN1CCC[C@H]2c3c(O)cccc3CC[C@@H]21
[1]
  Ki: 3.87 nM

## CCCN(CCC)[C@H]1Cc2c(O)cccc2C[C@@H]1C (racemic)
[1]
  Ki: 104 nM
